AF4-AF9 inh = blocks AF4 peptide binding to human AF9; P42568; AlphaScreen, biotin-AF4 peptide binding to FLAG-AF9; inhibition, % at 10 µM; hit rate 0.47% among 350,000; AID 651704;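 active means every replicate reaching a set inhibition limit, whatever the replicate mean, cut at about 25% in these data; inconclusive means mean inhibition reaches that limit but some replicates miss it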;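 further: 0% = plate neutral control median and 100% = total signal loss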
Target sequence (P42568 whole entry, looked up): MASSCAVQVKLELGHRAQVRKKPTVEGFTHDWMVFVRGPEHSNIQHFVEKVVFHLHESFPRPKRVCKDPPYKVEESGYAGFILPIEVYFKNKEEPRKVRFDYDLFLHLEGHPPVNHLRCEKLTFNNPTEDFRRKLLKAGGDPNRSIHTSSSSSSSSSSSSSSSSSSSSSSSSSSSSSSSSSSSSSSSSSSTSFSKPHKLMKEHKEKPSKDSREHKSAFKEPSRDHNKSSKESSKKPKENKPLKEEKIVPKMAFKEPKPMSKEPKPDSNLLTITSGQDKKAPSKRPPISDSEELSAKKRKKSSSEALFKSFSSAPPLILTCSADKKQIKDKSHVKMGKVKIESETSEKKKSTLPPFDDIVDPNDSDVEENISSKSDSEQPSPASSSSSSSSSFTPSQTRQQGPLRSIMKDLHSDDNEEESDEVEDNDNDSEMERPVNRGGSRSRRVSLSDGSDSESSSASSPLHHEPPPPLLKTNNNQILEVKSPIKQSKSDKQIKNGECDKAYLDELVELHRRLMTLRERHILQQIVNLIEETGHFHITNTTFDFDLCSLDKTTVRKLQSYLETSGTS
RAD54 branch = RAD54 (human) branch migration inhibition; Q92698; RAD54 Holliday junction branch migration, FAM/BHQ fluorescence; inhibition, % at 10.4 µM; hit rate 0.14% among 360,000; AID 602329;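 active means mean normalized replicate activity at least 40 and at least half of replicates scoring 40 or more; inconclusive means only one of the two criteria met; inactive means mean below 40 and under half of replicates reaching 40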;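 further: 0% = median of neutral control wells and 100% = median of positive control wells; inhibitors cause a drop in the FAM fluorescence signal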
GSIS activator = primary screen for activators of insulin secretion dependent on glucose, INS-1E cells, GLuc reporter luminescence; activation, % at 16.6 µM; AID 743287; hit rate 0.61% among 370,000; INS-1E GLuc reporter insulin secretion, 2-3 h;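 active means lowest replicate activation of at least 40%, so every replicate reaches that level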;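 further: 0% = median of neutral control wells and 100% = median of IBMX positive control wells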
RAD52 inh = blocks human RAD52 DNA annealing; P43351; hit rate 0.46% among 360,000; inhibition, % at 18.7 µM; recombinant RAD52 DNA annealing, FRET fluorescence;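 active means every replicate showing at least 50% inhibition; inconclusive means mean inhibition at least 50% but not in every replicate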
S100A4 MyoIIA = S100A4-myosin IIA interaction inhibition; AID 652163; P26447; hit rate 0.14% among 360,000; S100A4/TAMRA-MyoIIA peptide fluorescence polarization; inhibition, % at 10.7 µM;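 active means mean inhibition of at least 70% across replicates, with every replicate also reaching that level; inconclusive means mean inhibition reaches 70% but some replicates fall short; inactive means mean inhibition below 70%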
Target sequence (P26447 whole entry, looked up): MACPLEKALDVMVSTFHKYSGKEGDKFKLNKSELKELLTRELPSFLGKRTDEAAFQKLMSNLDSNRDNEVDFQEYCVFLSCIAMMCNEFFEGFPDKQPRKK
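Compound dosing: one dose per compound; test system: human S100A4 monomer with TAMRA-labelled myosin IIA peptide; probe or stimulus: TAMRA-labelled myosin IIA heavy-chain peptide probe, 5 nM; medium: HEPES buffer with Ca2+, pH 7.2; schedule: 5 min incubation before reading; benchmarks: neutral control DMSO, positive control TFP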
Rad54 DNA ctr = counter-screen for Rad54 inhibitors: DNA binding compounds | shares compounds with RAD54 branch | Acridine orange-DNA displacement, fluorescence polarization, 20 min | AC50, µM (highest dose often 35 µM), for the others: at the top dose activity change, negative = DNA binding | hit rate 8% among 460;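 active means signal drop giving an AC50 within twice the top valid tested concentration of each sample, actives reach about 35 µM in these data; inactive means activity opposite to expected, plus the rest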;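 further: polarization loss reports compound binding to salmon sperm DNA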
Alpha interfer = AlphaScreen signal interference counter-screen hit; shares compounds with AF4-AF9 inh; signal luminescence; AC50, µM (series often up to 12 µM), inactives show at the top dose activity change, negative = inhibition; hit rate 45% among 530; AID 720494; cut-off not given, nearly all actives have AC50 up to about 14 µM
RAD52 DNA ctr = DNA binding artifact in RAD52 counter-screen; shares compounds with RAD52 inh; Salmon sperm DNA/acridine orange FP displacement; AC50, µM; hit rate 8% among 1,000;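 active means fitted half-maximal concentration for signal loss at or below twice the highest dose tested, in every separate run, actives reach about 64 µM in these data; inconclusive means runs disagree, or flat partial signal loss, or poor fit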
Active calls of the source: *; i = inactive; ? = inconclusive; / = no result shown; + = active, no number. The list is not random: actives were taken first. Their share in the collection is about 1.3%.

SMILES	AF4-AF9 inh	RAD54 branch	GSIS activator	RAD52 inh	S100A4 MyoIIA	others
Cn1ncnc2c(=O)n(C)c(=O)nc1-2	/	72.1*	/	/	/	Rad54 DNA ctr=7.0%
O=C1CN=C(c2ccc(Br)cc2)c2c(sc3c2CCCC3)N1CCN1CCCCC1	32.3*	-0.3	-24.4	-2.4	-3.3	Alpha interfer=-37.2%
COc1ccc2c(c1)c(CCN)c(C)n2Cc1ccccc1	33.0*	-35.1	/	14.2	0.5	Alpha interfer=-30.1%
Cc1cccc(S(=O)(=O)N2[C@@H]3c4ccc(-c5cccc(F)c5)c(=O)n4C[C@H]2[C@H](CO)[C@H]3C(=O)O)c1	/	-7.0	-3.5	-11.2	19.3
COC(=O)C1=C(C(=O)OC)C2OC1c1cc3ccccc3cc12	0.2	/	117.8*	-11.7	-1.1
CC(C)NC(=O)N1C[C@@H]2C(c3ccc(Br)cc3)[C@H](C1)N2C (stereo partly specified)	/	/	21.8	/	/
C/C=C/c1ccc(C2[C@@H]3CN(Cc4cocn4)C[C@H]2N3)cc1 (stereo partly specified)	28.7*	/	16.9	56.3*	2.2
CCN1CCN(c2ccc(NC(C)=O)cc2Cl)CC1	-1.7	/	6.1	-10.0	0.1
Nc1ccc(CCN2CCCC2)cc1	?	?	4.9	94.2*	-3.6	Rad54 DNA ctr=5.9%
ClCCN1CCN(c2ccnc3cc(Cl)ccc23)CC1	20.7	29.8	21.8	68.5*	-1.6	RAD52 DNA ctr=i
COC(=O)[C@@H]1[C@@H](CO)[C@@H]2Cn3c(ccc(/C=C/c4ccccc4)c3=O)[C@H]1N2C(=O)C1CCC1	-11.9	-2.4	-5.5	10.3	16.0
C[C@]1(O)CCC2C3CC[C@H]4C[C@@H](OC(=O)[C@@H](N)CCCCN)CC[C@]4(C)C3CC[C@@]21C (stereo partly specified)	14.5	60.0*	21.0	87.8*	4.3	RAD52 DNA ctr=i
O=C(Cc1ccccc1)N1CCCCN2[C@@H](CO)[C@H](c3ccc(C#Cc4ccccc4)cc3)[C@@H]2C1	0.6	-0.7	-21.8	-19.6	0.6
Cc1ccc(-c2cc(-c3ccc(C)cc3)[n+](-c3ccccc3)c(-c3ccc(C)cc3)c2)cc1	/	37.7	/	/	/
CS(=O)(=O)N1CC2NC(C1)C2c1ccc(Br)cc1 (stereo unspecified)	/	/	5.4	/	/
CC(C)NC(=O)N1C[C@@H]2C(c3ccccc3)[C@H](C1)N2C (stereo partly specified)	/	/	-7.1	/	/
Cc1ccccc1S(=O)(=O)N1[C@@H]2Cn3c(ccc(-c4cccnc4)c3=O)[C@H]1[C@@H](C(=O)O)[C@@H]2CO	-0.1	-3.1	7.4	1.3	-6.2
NCC(O)c1cc(O)c(O)cc1F (stereo unspecified)	53.3*	20.6	/	91.9*	9.3	Alpha interfer=-19.0%;RAD52 DNA ctr=i
COc1cccc2c1C(=O)c1c(O)c3c(c(O)c1C2=O)CC(O)(C(C)=NO)CC3OC1CC(N)C(O)C(C)O1 (stereo unspecified)	?	/	-9.9	i	+
COC(=O)[C@@H]1[C@@H](CO)[C@@H]2Cn3c(ccc(-c4ccc(OC)cc4)c3=O)[C@H]1N2C(=O)c1ccccc1F	-15.9	2.2	-2.5	4.1	-9.6
N=C1c2ccccc2CN1c1ccc(F)c([N+](=O)[O-])c1	-0.2	-6.4	67.0*	-10.4	2.9
O=C(Cc1cccnc1)N1CCCCN2[C@H](C1)[C@H](c1ccc(C#CC3CC3)cc1)[C@@H]2CO	-0.2	-11.8	/	12.8	-4.3
O=c1[nH]c2cc(Cl)ccc2n1C1CCN(Cc2ccc(-c3nc4ccccc4nc3-c3ccccc3)cc2)CC1	0.1	/	-4.5	-16.7	0.5
Cc1ccc(OC(=O)N(C)C[C@H]2OCc3ccccc3-c3c(n(C)c4ccccc34)C(=O)N([C@@H](C)CO)C[C@H]2C)cc1	1.7	/	-14.9	12.7	8.7
CN1CCN(c2ccc(C=O)cc2)CC1	/	-1.1	/	/	/
SMILES	AF4-AF9 inh	RAD54 branch	GSIS activator	RAD52 inh	S100A4 MyoIIA	others
Cc1ccc(-c2cc(-c3ccc(C)cc3)[n+](-c3ccc(C(=O)[O-])cc3)c(-c3ccc(C)cc3)c2)cc1	26.4*	15.5	-42.0	31.9	-4.3	Alpha interfer=-26.9%
CN1CCN(c2ccc(N)cc2)CC1	/	96.8*	/	/	/	Rad54 DNA ctr=-13.8%
COc1ccc(C(=O)OC2CC[C@@]3(C)C4CCC5[C@]6(O)CC(O)[C@@]7(O)C(CN8CC(C)CCC8[C@@]7(C)O)[C@]6(O)C[C@@]53O[C@]24O)cc1OC (stereo partly specified)	0.9	4.0	45.9*	2.3	8.3
C[n+]1c(-c2ccccc2)c2cc(N)ccc2c2ccc(N)cc21	55.3*	88.2*	-37.6	21.2	126.3*	Alpha interfer=8.5µM*
C#CCOc1ccc2c(c1)c(C(C)=O)c(C)n2Cc1ccccc1	1.5	0.3	-12.9	-14.7	-2.5
O=c1[nH]c2ccccc2n1C1CCN(Cc2ccc(-c3[nH]c4cc5ncnc5cc4nc3-c3ccccc3)cc2)CC1	4.3	/	11.5	53.7*	-3.7	RAD52 DNA ctr=i
O=C(Cc1ccccc1)N1C[C@@H]2[C@H](c3ccccc31)[C@H](CO)N2Cc1ccccc1	0.1	0.3	7.7	-8.5	10.4
CCN1CCN(c2ccc(N)cc2C)CC1	42.6*	/	1.6	99.9*	-7.1	Alpha interfer=11.8µM*;RAD52 DNA ctr=46.7µM*
Oc1ccc(CCN2CCCCC2)cc1	3.8	-2.1	/	-82.4	-67.7
CCN1CCN(c2ccc(N)cc2)CC1	81.5*	/	-10.6	89.8*	20.4	Alpha interfer=4.52µM*;RAD52 DNA ctr=53.2µM*
CC=Cc1ccc2n(c1=O)C[C@H]1[C@H](CO)[C@@H](C(=O)OC)[C@@H]2N1CC1CCCCC1 (mixture of isomers)	1.9	7.7	-14.6	-4.5	11.2
CC(C)Nc1ccc(Nc2ccccc2)cc1	?	-3.2	-15.2	11.1	-1.1	Alpha interfer=-28.8%
Oc1ccc2c3c1OC1c4[nH]c5ccccc5c4C[C@@]4(O)C(C2)N(CC2CC2)CC[C@]314 (stereo partly specified)	/	-0.6	-7.1	-0.1	-3.0
COC(=O)[C@@H]1[C@@H](CO)[C@@H]2Cn3c(ccc(C4=CCCCC4)c3=O)[C@H]1N2Cc1cccnc1	-6.1	-1.4	0.8	5.3	-1.3
Cc1nccc2c1[nH]c1ccccc12	-5.7	?	6.2	9.3	1.6	Rad54 DNA ctr=-8.5%
C/C=C/c1ccc(C2[C@@H]3CN(Cc4nccs4)C[C@H]2N3)cc1 (stereo partly specified)	12.3	/	10.4	23.4	15.2
Oc1ccc2c3c1O[C@H]1c4[nH]c5c(c4CC4(O)C(C2)N(CC2CC2)CCC314)CC1(O)[C@H]2Cc3ccc(O)c4c3[C@@]1(CCN2CC1CC1)C5O4 (stereo partly specified)	/	/	0.2	83.5*	1.4	RAD52 DNA ctr=i
